From ChEMBL document CHEMBL4145481, “Synthesis and biological evaluation of novel bavachinin analogs as anticancer agents” (Eur J Med Chem, 2018) come the findings set out here.

Active and inactive are the calls of the source. No cut-off for these calls is given here.

Experiment [1] deals with MCF7. The experiment in a line: Cytotoxicity against human MCF7 cells assessed as growth inhibition at 50 uM after 48 hrs by SRB assay relative to control. Particulars: MCF7, 48 h, read-out: GI. The format is functional. The method in brief: (§1)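 SRB growth-inhibition run in RPMI-1640/10% FBS at 37°C, 5% CO₂. Cell lines were seeded (PC-3 7000, MCF-7 8000, A549 7500, HCT-116 7000/well) and attached 24 h. The treatment series included 50 μM, with 48 h exposure. Cells were cold-TCA fixed and stained with 0.4% SRB. Dye was solubilized in 10 mM Tris pH 10.4 and read at 540 nm against untreated control.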

Experiment [2] deals with PC-3. The experiment in a line: Cytotoxicity against human PC3 cells assessed as growth inhibition at 50 uM after 48 hrs by SRB assay relative to control. The class given is functional. To be noted: PC-3, 48 h, read-out: GI. The method in brief: as §1
On the technique in general: Sulforhodamine B stains cellular protein and so reports cell mass.

Experiment [3] deals with MCF7. In words: Cytotoxicity against human MCF7 cells assessed as growth inhibition after 48 hrs by SRB assay. The class given is functional, cell-based. To be noted: MCF7, 48 h. The method in brief:
(§2)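 Cells were grown in RPMI-1640 with 10% FBS and penicillin/streptomycin at 37°C, 5% CO₂. Seeding was PC-3 7000, MCF-7 8000, A549 7500 and HCT-116 7000 cells/well, with 24 h attachment. Cells were exposed to 1, 5, 10, 30 and 50 μM for 48 h, with a 5-fluorouracil reference. Cells were TCA-fixed (1 h, 4°C) and stained with 0.4% SRB. Bound dye was dissolved in 10 mM Tris pH 10.4 and read at 540 nm. IC50 came from the concentration-response.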

The subject of experiment [4] is PC-3. The experiment in a line: Cytotoxicity against human PC3 cells assessed as growth inhibition after 48 hrs by SRB assay. The class given is functional, cell-based. To be noted: PC-3, 48 h. The method in brief: as §2
Experiment [5] concerns HCT-116. In words: Cytotoxicity against human HCT116 cells assessed as growth inhibition at 50 uM after 48 hrs by SRB assay relative to control. The format is functional. To be noted: HCT-116, 48 h, read-out: GI. The method in brief:
as §1

Experiment [6] concerns A549. The experiment in a line: Cytotoxicity against human A549 cells assessed as growth inhibition at 50 uM after 48 hrs by SRB assay relative to control. The class given is functional. To be noted: A549, 48 h, read-out: GI. The method in brief: as §1
For experiment [7], the system named is HCT-116. In words: Induction of mitochondrial membrane potential loss in human HCT116 cells after 24 hrs by rhodamine123 staining based fluorescence microscopic analysis. The class given is functional, cell-based. The method in brief:
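Cells were seeded at 1×10^6/1.5 mL/well and treated 24 h at 3.6, 7.2 and 14.4 μM, with 5-FU at 5 μM as reference. Rhodamine-123 (10 nM) was added for the final 1 h. After a PBS wash, fluorescence was imaged by microscopy.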

For experiment [8], the system named is HCT-116. The experiment in a line: Induction of morphological changes in human HCT116 cells assessed as cell shrinkage after 24 hrs by phase contrast microscopic analysis. The format is functional, cell-based. The method in brief:
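HCT-116 cells were exposed 24 h to 3.6, 7.2 and 14.4 μM, alongside an untreated control. Morphology was photographed by phase contrast microscopy at 20x.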

The test system of experiment [9] is HCT-116. The experiment in a line: Anticlonogenic activity against human HCT116 cells incubated for 24 hrs measured up to 14 days by crystal violet staining-based assay. The class given is functional, cell-based. The method in brief: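 HCT-116 cells (8x10^4/mL/well) were treated 24 h at 3.6, 7.2 and 14.4 μM. They were then trypsinized and re-seeded at 1000 cells/well, and grown about 14 days to colonies of >50 cells. Colonies were fixed in 4% formaldehyde and stained with 0.5% crystal violet. Colony number was expressed relative to untreated control, with 5-fluorouracil as reference; means ± SD, n = 3.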

Experiment [10] concerns A549. In words: Cytotoxicity against human A549 cells assessed as growth inhibition after 48 hrs by SRB assay. Particulars: A549, 48 h. The class given is functional, cell-based. The method in brief:
as §2

Experiment [11] deals with HCT-116. In words: Antimigratory activity against human HCT116 cells assessed as inhibition of wound closure up to 24 hrs by wound scratch assay. The format is functional, cell-based. The method in brief: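 HCT-116 cells were plated at 8×10^5/well and grown to 70–80% confluence, then serum-starved 24 h. The monolayer was scratched with a pipette tip and treated at 3.6, 7.2 and 14.4 μM for 24 h. Wounds were imaged at 0 and 24 h (20x). Percent wound closure was computed from wound areas relative to control; means ± SD, n = 3.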

Experiment [12] concerns HCT-116. The experiment in a line: Cytotoxicity against human HCT116 cells assessed as growth inhibition after 48 hrs by SRB assay. The class given is functional, cell-based. Particulars: HCT-116, 48 h. The method in brief:
as §2

Experiment [13] deals with HCT-116. In words: Induction of apoptosis in human HCT116 cells assessed as PARP cleavage at 3.6 uM after 24 hrs by Western blot analysis. The format is functional, cell-based. The method in brief:
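HCT-116 cells were treated 24 h at 3.6, 7.2 and 14.4 μM. RIPA whole-cell lysates with protease/phosphatase inhibitors were BCA-quantified. Equal protein was run on 10% SDS-PAGE and transferred to PVDF, then blocked with 5% BSA/TBST for 1 h. Blots were probed with anti-PARP (1:1000) and β-actin (1:500, loading control) plus HRP secondaries. The read-out was the 89 kDa cleaved fragment.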
In general terms: A western blot detects proteins with antibodies after separation by electrophoresis.

The next experiment deals with HepG2. The experiment in a line: Cytotoxicity against human HepG2 cells. The format is functional, cell-based.
The target of experiment [14] is T1, Peroxisome proliferator-activated receptor gamma (Mus musculus, UniProt P37238).
T1 sequence (P37238 whole entry): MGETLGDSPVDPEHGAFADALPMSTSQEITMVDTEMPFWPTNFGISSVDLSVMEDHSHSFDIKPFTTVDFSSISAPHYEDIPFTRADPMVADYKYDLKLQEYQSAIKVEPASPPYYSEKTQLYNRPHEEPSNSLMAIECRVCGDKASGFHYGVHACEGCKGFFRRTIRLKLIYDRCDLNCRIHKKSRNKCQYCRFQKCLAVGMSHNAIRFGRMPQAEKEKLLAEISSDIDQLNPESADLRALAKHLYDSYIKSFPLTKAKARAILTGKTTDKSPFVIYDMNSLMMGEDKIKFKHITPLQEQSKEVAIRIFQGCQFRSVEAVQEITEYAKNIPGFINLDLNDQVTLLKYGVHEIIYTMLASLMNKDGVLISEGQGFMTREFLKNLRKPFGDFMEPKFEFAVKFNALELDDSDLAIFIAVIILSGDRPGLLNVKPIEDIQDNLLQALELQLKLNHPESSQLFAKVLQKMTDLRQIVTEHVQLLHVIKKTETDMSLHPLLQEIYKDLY
In words: Agonist activity at mouse PPARgamma expressed in 293T cells by dual luciferase reporter gene assay. The class given is cell-based. For orientation: Reporter assays use an easily measured gene product as a stand-in for the process of interest.

What is called IC50 is the concentration at which inhibition is half-maximal. For the compound `COc1ccc([C@@H]2C/C(=N/OCc3cn(-c4ccc(C(N)=O)cc4)nn3)c3cc(CC=C(C)C)c(OC)cc3O2)cc1`, the inhibition of growth at 50 µM in the experiment with MCF7 [1], in the experiment on PC-3 [2], with HCT-116 [5] and in the experiment on A549 [6] was 100% throughout. Moreover, the IC50 is 11.7 µM in the experiment on MCF7 [3], 16.1 µM in the experiment with PC-3 [4], 7.72 µM in the experiment on A549 [10] and 7.13 µM in the experiment on HCT-116 [12]. The Activity result in the experiment with HCT-116 [7], in the experiment on HCT-116 [8] and in the experiment with HCT-116 [9] was “Dose-dependent effect” throughout. In addition, in the experiment on HCT-116 [11], the inhibition entry is “Dose-dependent effect”. For the same compound, in the experiment with HCT-116 [13], the outcome was Active.
`COc1cc2c(cc1CC=C(C)C)C(=O)C[C@@H](c1ccc(OC3O[C@H](CO)[C@@H](O)[C@H](O)[C@H]3O)cc1)O2` (stereo partly specified): in the experiment on HepG2, 48.5 µM corresponded to half-maximal inhibition (IC50).
Take `COc1cc2c(cc1CC=C(C)C)/C(=N/NC(N)=O)C[C@@H](c1ccc(O)cc1)O2`: the inhibition of growth at 50 µM is 93% in the experiment with MCF7 [1], 67% with PC-3 [2], 87% in the experiment with HCT-116 [5] and 77% with A549 [6]. The IC50 turned out to be 19.5 µM in the experiment with MCF7 [3], 27.7 µM in the experiment with PC-3 [4], 25.3 µM in the experiment on A549 [10] and 24.3 µM in the experiment with HCT-116 [12].
With `COc1ccc([C@@H]2C/C(=N/OCc3cn(-c4ccccc4CO)nn3)c3cc(CC=C(C)C)c(OC)cc3O2)cc1`, the inhibition of growth at 50 µM with MCF7 [1], with PC-3 [2], in the experiment with HCT-116 [5] and in the experiment on A549 [6] was 100% in each case. Besides, the IC50 is 23.4 µM in the experiment with MCF7 [3], 26.6 µM in the experiment with PC-3 [4], 30.7 µM with A549 [10] and 29.9 µM with HCT-116 [12].
The EC50 is the concentration needed to bring the measured effect to its halfway point. Read a high EC50 as a less potent agent. Compound `COc1cc2c(cc1CC=C(C)C)C(=O)C[C@@H](c1ccc(OC(=O)c3ccc([N+](=O)[O-])cc3)cc1)O2` came in with an EC50 in experiment [14] of 0.43 µM.
For the compound `COc1cc2c(cc1CCC(C)C)C(=O)C[C@@H](c1ccc(O)cc1)O2`, the inhibition of growth at 50 µM was 81% with MCF7 [1], 78% in the experiment on PC-3 [2], 77% in the experiment with HCT-116 [5] and 75% with A549 [6]. The IC50 in the experiment with MCF7 [3] was determined as 34.5 µM; in the experiment on PC-3 [4], 36.3 µM; in the experiment on A549 [10], 30.5 µM; in the experiment with HCT-116 [12], 34.3 µM.
As for `COc1cc2c(cc1CC=C(C)C)/C(=N/O)C[C@@H](c1ccc(O)cc1)O2`, the inhibition of growth at 50 µM is 93% with MCF7 [1], 81% with PC-3 [2], 99% in the experiment on HCT-116 [5] and 80% in the experiment on A549 [6]. In addition, the IC50 with MCF7 [3] was 23.6 µM; in the experiment on PC-3 [4], 31.6 µM; in the experiment with A549 [10], 11.4 µM; in the experiment on HCT-116 [12], 29.7 µM.
The compound `COc1cc2c(cc1CC=C(C)C)C(=O)C[C@@H](c1ccc(OC(C)=O)cc1)O2` registered an EC50 in [14] of 0.78 µM.
Regarding `COc1cc2c(cc1CC1OC1(C)C)C(=O)C[C@@H](c1ccc(O)cc1)O2` (stereo partly specified), the inhibition of growth at 50 µM with MCF7 [1] is 98%; in the experiment on PC-3 [2], 92%; with HCT-116 [5] it was 97%; in the experiment on A549 [6] it was 79%. The IC50 in the experiment on MCF7 [3] amounted to 30.9 µM; in the experiment with PC-3 [4], 27.4 µM; in the experiment with A549 [10], 29.8 µM; in the experiment with HCT-116 [12] it was 29 µM.
